Data on 11 compounds can be found in ChEMBL document CHEMBL1136463, “The relationship between physicochemical properties, in vitro activity and pharmacokinetic profiles of analogues of diamine-containing efflux pump inhibitors” (Bioorg Med Chem Lett, 2003).

The nature of series [1]: Ionization constant (pKa1) of compound was determined. Type of series: physicochemical. Particulars: read-out: pKa1.
Series [2] can be described thus: Ionization constant (pKa2) of compound was determined. Conditions: read-out: pKa2. Type of series: physicochemical.
Series [3] has as its system Pseudomonas aeruginosa. Description: Minimum potentiation concentration required to reduce (potentiate) the activity of antibacterial drug-levofloxacin for Pseudomonas aeruginosa by n-fold in the absence of horse serum. Format: functional.
In series [4] the test system is Rattus norvegicus. The series can be described thus: Area under curve (AUC) at a dose 1 mg/kg was determined in rat kidney. Format: ADME, organism-based. Also noted: dose 1 mg/kg. Conditions: in vivo. Summed up: (§1)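 Male Sprague–Dawley rats with femoral and jugular venous catheters (5 rats), dosed alone or in cassettes of up to five compounds by 2 h constant-rate femoral vein infusion at 1 to 10 mg/kg. One rat killed at 0.25, 2, 8, 16 and 24 h after infusion start. Liver, kidney and lung homogenates assayed by HPLC/MS/MS. Tissue AUC0–24 h normalized to 1 mg/kg.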

The nature of series [5]: Partition coefficient (logP). Particulars: octanol/water. Format: physicochemical.
The test system of series [6] is Rattus norvegicus. Description: Area under curve (AUC) at a dose 1 mg/kg was determined in rat liver. Format: ADME, organism-based. The arrangement: dose 1 mg/kg. Particulars: in vivo. An outline of the steps:
as §1

Series [7] relates to Rattus norvegicus. The series can be described thus: Area under curve (AUC) at a dose 1 mg/kg was determined in rat lung. The arrangement: dose 1 mg/kg. Conditions: in vivo. Type of series: ADME, organism-based. Summed up: as §1
The nature of series [8]: Partition coefficient (logD). Type of series: physicochemical. Particulars: octanol/water.
Series [9] is described as follows: Clearance (Cl) of compound after 2 h iv infusion of 8.4 mg/kg in three rat. Type of series: ADME, organism-based. The arrangement: dose 8.4 mg/kg, route intravenous. Conditions: in vivo.
Series [10] can be described thus: T1/2 (half life) of compound after 2 hr iv infusion of 8.4 mg/kg in three rat. Type of series: ADME, organism-based. Also noted: dose 8.4 mg/kg, route intravenous. Particulars: in vivo.
Series [11] is described as follows: Steady state volume distribution (Vss) of compound after 2 hr iv infusion of 8.4 mg/kg in three rat. Type of series: ADME, organism-based. Also noted: dose 8.4 mg/kg, route intravenous. Particulars: in vivo, read-out: Vss.

The logP is a log measure of how a compound divides between an organic and an aqueous phase. The low end stands for a more hydrophilic compound, the high end for a more lipophilic compound. One may read the logD as lipophilicity at a set pH, counting ionised and neutral species. Higher therefore signals a more lipophilic compound. By clearance is commonly meant the rate of elimination divided by the concentration. A high value points to efficient removal. The half-life is the time in which the quantity being followed falls by half.

For the compound `NCC(=O)N1CCNCC1C(=O)N[C@H](CCc1ccccc1)C(=O)Nc1cnc2ccccc2c1` (stereo partly drawn), the pKa amounted to 8.2 in series [1] and 6.3 in series [2]. In addition, the MPC in series [3] is 20 µg/mL.
Regarding `NCC(=O)N1C[C@@H](N)C[C@@H]1C(=O)N[C@H](CCc1ccccc1)C(=O)Nc1cnc2ccccc2c1`, the AUC turned out to be 79 mg·h/kg in series [4], 20 mg·h/kg in [6] and 3 mg·h/kg in [7]. The pKa in series [1] was determined as 8.1; in series [2] it was 7.1. Besides, the log partition coefficient (logP) in series [5] was 1.8. The MPC in [3] stood at 10 µg/mL. In [8], this compound showed a log distribution coefficient (logD) of 0.9.
With `N[C@@H]1CN[C@@H](CC(=O)N[C@H](CCc2ccccc2)C(=O)Nc2cnc3ccccc3c2)C1`, the pKa in series [1] is 9.3; in [2] it was 6.3. The MPC in series [3] amounted to 5 µg/mL.
Take `N[C@@H]1CN[C@@H](C(=O)N[C@H](CCc2ccccc2)C(=O)Nc2cnc3ccccc3c2)C1`: the AUC worked out at 25 mg·h/kg in [4], 13 mg·h/kg in series [6] and 14 mg·h/kg in series [7]. Besides, the figures for the pKa in [1] and in [2] were 8.8 and 5.2, respectively. In series [5], this compound showed a lipophilicity (logP) of 2.3. Also, the MPC in series [3] was greater than 40 µg/mL. In series [8], the log distribution coefficient (logD) is 1.1.
Turning to `NC[C@@H]1CN[C@@H](C(=O)N[C@H](CCc2ccccc2)C(=O)Nc2cnc3ccccc3c2)C1`, the pKa is 9.6 in series [1] and 6.8 in series [2]. The MPC in [3] turned out to be 5 µg/mL.
Turning to `NC[C@@H]1CN[C@@H](C(=O)N[C@H](CCc2ccccc2)C(=O)Nc2ccc3ncccc3c2)C1`, the clearance in series [9] is 26.7 mL/min/kg. For the same compound, in series [10], the half-life is 43.8 min. For the same compound, the results for the AUC in series [4], in [6] and in series [7] were 56 mg·h/kg, 22 mg·h/kg and 15 mg·h/kg, respectively. The pKa in series [1] turned out to be 9.6; in [2], 6.9. The Vd in [11] worked out at 0.5 L/kg. Moreover, the log partition coefficient (logP) in series [5] stood at 2.3. The MPC in series [3] turned out to be 10 µg/mL. Besides, the logD in [8] amounted to 0.5.
`NCC(=O)N1C[C@@H](CN)C[C@@H]1C(=O)N[C@H](CCc1ccccc1)C(=O)Nc1ccc2ncccc2c1`: the AUC in series [4] stood at 100 mg·h/kg; in series [6], 26 mg·h/kg; in [7] it was 4 mg·h/kg. Moreover, the pKa in series [1] worked out at 9; in series [2], 7.7. Besides, the log partition coefficient (logP) in series [5] worked out at 1.2. Further, the MPC in series [3] is 10 µg/mL. In addition, the logD in series [8] was -0.5.
As for `NCC(=O)N1C[C@@H](N)C[C@@H]1C(=O)N[C@H](CCc1ccccc1)C(=O)Nc1ccc2ncccc2c1`, the AUC was 96 mg·h/kg in series [4], 12 mg·h/kg in [6] and 4 mg·h/kg in series [7]. The pKa was 8.2 in [1] and 7.2 in series [2]. The compound further had a logP in series [5] of 1.4. For the same compound, the MPC in series [3] was 20 µg/mL. The compound also displayed a logD in series [8] of 0.5.
For the compound `NCC(=O)N1CCNC(C(=O)N[C@H](CCc2ccccc2)C(=O)Nc2cnc3ccccc3c2)C1` (stereo partly drawn), the pKa in [1] is 8.5; in [2], 5.4. Moreover, in [3], the MPC was greater than 40 µg/mL.
On to `Cc1cc2nc([C@@H](CCc3ccccc3)NC(=O)[C@H]3C[C@H](N)CN3C(=O)CN)[nH]c2cc1C`, for which the AUC in [4] amounted to 133 mg·h/kg; in series [6] it was 176 mg·h/kg; in [7], 5 mg·h/kg. In series [5], this compound had a logP of 2.8. In addition, the MPC in series [3] amounted to 5 µg/mL. In series [8], this compound gave a logD of 1.9.
For `C[C@@H](N)C(=O)N[C@H](CCc1ccccc1)C(=O)Nc1cnc2ccccc2c1`, the AUC in series [4] worked out at 8.5 mg·h/kg; in [6] it was 5.5 mg·h/kg.
